In brackets after ≈: the same amount, converted by molar mass. Activity calls are given as the source filed them. The rule behind the calls is not given here.
Key:
[1] = test system: Escherichia coli; experiment: Antibacterial activity against Escherichia coli LCB0012 by broth micro dilution method; type: functional
How it was run: (§1)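 MIC90 was found by broth microdilution following NCCLS methods. Compounds were tested up to a top concentration of […]. Linezolid and trovafloxacin served as positive controls and DMSO as the negative control.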

[2] = test system: Staphylococcus aureus; experiment: Antibacterial activity against methicillin-resistant Staphylococcus aureus at 128 ug/mL by broth micro dilution method; type: functional, organism-based
How it was run: (§2)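 MIC90 was determined by broth microdilution following NCCLS methods. Linezolid and trovafloxacin were run as positive controls, with DMSO as the negative control. Compounds were tested up to a top concentration of 128.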

[3] = test system: Klebsiella pneumoniae; experiment: Antibacterial activity against Klebsiella pneumoniae at 128 ug/mL by broth micro dilution method; type: functional, organism-based
[4] = test system: Enterococcus faecalis; experiment: Antibacterial activity against vancomycin and linezolid-resistant Enterococcus faecalis at 128 ug/mL by broth micro dilution method; type: functional, organism-based; how it was run: as §2
[5] = test system: Escherichia coli; experiment: Antibacterial activity against Escherichia coli LCB0011 at 128 ug/mL by broth micro dilution method; type: functional, organism-based
[6] = test system: Staphylococcus epidermidis; experiment: Antibacterial activity against methicillin-resistant Staphylococcus epidermidis at 128 ug/mL by broth micro dilution method; type: functional, organism-based; how it was run: as §2
[7] = test system: Enterococcus faecium; experiment: Antibacterial activity against vancomycin-resistant Enterococcus faecium by broth micro dilution method; type: functional; details: for MIC90: Enterococcus faecium; how it was run: as §2
[8] = test system: Staphylococcus epidermidis; experiment: Antibacterial activity against Staphylococcus epidermidis at 128 ug/mL by broth micro dilution method; type: functional, organism-based
[9] = test system: Moraxella catarrhalis; experiment: Antibacterial activity against Moraxella catarrhalis at 128 ug/mL by broth micro dilution method; type: functional, organism-based
[10] = test system: Escherichia coli; experiment: Antibacterial activity against Escherichia coli LCB0010 at 128 ug/mL by broth micro dilution method; type: functional, organism-based
[11] = test system: Haemophilus influenzae; experiment: Antibacterial activity against Haemophilus influenzae at 128 ug/mL by broth micro dilution method; type: functional, organism-based
[12] = test system: Staphylococcus aureus; experiment: Antibacterial activity against Staphylococcus aureus at 128 ug/mL by broth micro dilution method; type: functional, organism-based
[13] = test system: Enterococcus faecalis; experiment: Antibacterial activity against Enterococcus faecalis at 128 ug/mL by broth micro dilution method; type: functional, organism-based
[14] = test system: Enterococcus faecalis; experiment: Antibacterial activity against vancomycin-resistant Enterococcus faecalis at 128 ug/mL by broth micro dilution method; type: functional, organism-based; how it was run: as §2
[15] = test system: Pseudomonas aeruginosa; experiment: Antibacterial activity against Pseudomonas aeruginosa at 128 ug/mL by broth micro dilution method; type: functional, organism-based
[16] = test system: Enterococcus faecium; experiment: Antibacterial activity against Enterococcus faecium at 128 ug/mL by broth micro dilution method; type: functional, organism-based
[17] = test system: Staphylococcus aureus; experiment: Antibacterial activity against Staphylococcus aureus by broth micro dilution method; type: functional; how it was run: as §1
[18] = test system: Escherichia coli; experiment: Antibacterial activity against Escherichia coli LCB0011 by broth micro dilution method; type: functional; how it was run: as §1
[19] = test system: Enterococcus faecalis; experiment: Antibacterial activity against Enterococcus faecalis by broth micro dilution method; type: functional; how it was run: as §1
[20] = test system: Escherichia coli; experiment: Antibacterial activity against Escherichia coli LCB0012 at 128 ug/mL by broth micro dilution method; type: functional, organism-based
[21] = test system: Mycobacterium tuberculosis; experiment: Antitubercular activity against Mycobacterium tuberculosis H37Rv ATCC 27294 at 256 ug/mL by radiometric respiratory technique; type: functional, organism-based
[22] = test system: Mycobacterium tuberculosis; experiment: Antitubercular activity against Mycobacterium tuberculosis H37Rv ATCC 27294 by radiometric respiratory technique; type: functional
[23] = test system: Mycobacterium tuberculosis; experiment: Antitubercular potency, ratio of Rifampicin MIC to drug MIC against Mycobacterium tuberculosis H37Rv ATCC 27294; type: functional
[24] = test system: Mycobacterium tuberculosis; experiment: Antitubercular potency, ratio of Isoniazid MIC to drug MIC against Mycobacterium tuberculosis H37Rv ATCC 27294; type: functional
[25] = test system: Enterococcus faecalis; experiment: Antibacterial activity against vancomycin-resistant Enterococcus faecalis by broth micro dilution method; type: functional; how it was run: as §2
[26] = test system: Staphylococcus aureus; experiment: Antibacterial activity against methicillin-resistant Staphylococcus aureus by broth micro dilution method; type: functional; how it was run: as §2
[27] = test system: Moraxella catarrhalis; experiment: Antibacterial activity against Moraxella catarrhalis by broth micro dilution method; type: functional; how it was run: as §1
[28] = test system: Enterococcus faecalis; experiment: Antibacterial activity against vancomycin and linezolid-resistant Enterococcus faecalis by broth micro dilution method; type: functional; how it was run: as §2
[29] = test system: Staphylococcus epidermidis; experiment: Antibacterial activity against Staphylococcus epidermidis by broth micro dilution method; type: functional; how it was run: as §2
[30] = test system: Enterococcus faecium; experiment: Antibacterial activity against vancomycin-resistant Enterococcus faecium at 128 ug/mL by broth micro dilution method; type: functional, organism-based; how it was run: as §2
[31] = test system: Haemophilus influenzae; experiment: Antibacterial activity against Haemophilus influenzae by broth micro dilution method; type: functional; how it was run: as §1
[32] = test system: Staphylococcus epidermidis; experiment: Antibacterial activity against methicillin-resistant Staphylococcus epidermidis by broth micro dilution method; type: functional; how it was run: as §2
[33] = test system: Enterococcus faecium; experiment: Antibacterial activity against Enterococcus faecium by broth micro dilution method; type: functional; how it was run: as §1

| SMILES | MIC90 [1] | Activity [2] | Activity [3] | Activity [4] | Activity [5] | Activity [6] | MIC90 [7] | Activity [8] | Activity [9] | Activity [10] | Activity [11] | Activity [13] | Activity [14] | Activity [15] | Activity [16] | MIC90 [17] | MIC90 [18] | MIC90 [19] | Activity [20] | MIC [22] | also measured |
| --- | --- | --- | --- | --- | --- | --- | --- | --- | --- | --- | --- | --- | --- | --- | --- | --- | --- | --- | --- | --- | --- |
| COc1ccc(C2CC(=O)C(C)C(c3ccc(OC)cc3)N2C(=O)Cn2cnc3ccccc32)cc1 (stereo unspecified) | 128 µg/mL (≈ 265 µM) | inactive | inactive | inactive | inactive | inactive | 128 µg/mL (≈ 265 µM) | inactive | inactive | inactive | inactive | inactive | inactive | inactive | inactive | – | – | – | – | – | Activity [12]: inactive |
| CCOC(=O)C1=C(OS(=O)(=O)c2ccccc2[N+](=O)[O-])CC(c2ccccc2)N(C(=O)CCl)C1c1ccccc1 (stereo unspecified) | – | inactive | inactive | inactive | – | inactive | 128 µg/mL (≈ 219 µM) | inactive | inactive | inactive | inactive | – | inactive | inactive | inactive | 64 µg/mL (≈ 109 µM) | 128 µg/mL (≈ 219 µM) | 128 µg/mL (≈ 219 µM) | inactive | – | Activity [21]: inactive |
| COc1ccccc1C1C(C)C(=O)C(C)C(c2ccccc2OC)N1C(=O)Cn1cnc2ccccc21 (stereo unspecified) | – | inactive | inactive | inactive | inactive | inactive | 16 µg/mL (≈ 32.2 µM) | inactive | inactive | inactive | inactive | – | inactive | inactive | inactive | 32 µg/mL (≈ 64.3 µM) | – | 64 µg/mL (≈ 129 µM) | inactive | 128 µg/mL (≈ 257 µM) | Ratio [23]: 25; Ratio [24]: 0.19 |
| Cc1ccc(C2C(C)C(=O)C(C)C(c3ccc(C)cc3)N2C(=O)Cn2cnc3ccccc32)cc1 (stereo unspecified) | – | – | inactive | inactive | – | inactive | 32 µg/mL (≈ 68.7 µM) | inactive | inactive | inactive | inactive | – | – | inactive | inactive | 64 µg/mL (≈ 137 µM) | 128 µg/mL (≈ 275 µM) | 128 µg/mL (≈ 275 µM) | – | – | MIC90 [25]: 128 µg/mL (≈ 275 µM); MIC90 [26]: 64 µg/mL (≈ 137 µM) |
| CCOC(=O)C1=C(O)CC(c2ccccc2)N(C(=O)Cn2cnc3ccccc32)C1c1ccccc1 (stereo unspecified) | – | inactive | inactive | – | inactive | inactive | 64 µg/mL (≈ 133 µM) | – | – | inactive | inactive | – | inactive | inactive | inactive | 32 µg/mL (≈ 66.5 µM) | – | 128 µg/mL (≈ 266 µM) | inactive | 16 µg/mL (≈ 33.2 µM) | MIC90 [27]: 64 µg/mL (≈ 133 µM); MIC90 [28]: 128 µg/mL (≈ 266 µM); MIC90 [29]: 128 µg/mL (≈ 266 µM); Ratio [23]: 200; Ratio [24]: 1.56 |
| COc1cc(OC)cc(C2CC(=O)C(C)C(c3cc(OC)cc(OC)c3)N2C(=O)Cn2cnc3ccccc32)c1 (stereo unspecified) | – | inactive | inactive | inactive | inactive | inactive | – | inactive | inactive | inactive | inactive | inactive | inactive | inactive | inactive | – | – | – | inactive | – | Activity [30]: inactive; Activity [12]: inactive |
| NNC(=O)c1ccncc1 [ISONIAZID] | – | – | – | – | – | – | – | – | – | – | – | – | – | – | – | – | – | – | – | 0.25 µg/mL (≈ 1.82 µM) | – |
| Cc1ccc(C2CC(=O)C(C)C(c3ccc(C)cc3)N2C(=O)Cn2cnc3ccccc32)cc1 (stereo unspecified) | 128 µg/mL (≈ 283 µM) | inactive | inactive | inactive | inactive | inactive | 64 µg/mL (≈ 142 µM) | inactive | inactive | inactive | inactive | inactive | inactive | inactive | inactive | – | – | – | – | – | Activity [12]: inactive |
| CC(=O)NC[C@H]1CN(c2ccc(N3CCOCC3)c(F)c2)C(=O)O1 [LINEZOLID] | 64 µg/mL (≈ 190 µM) | – | inactive | – | – | – | 2 µg/mL (≈ 5.93 µM) | – | – | inactive | – | – | – | inactive | – | 1 µg/mL (≈ 2.96 µM) | 16 µg/mL (≈ 47.4 µM) | 2 µg/mL (≈ 5.93 µM) | – | – | MIC90 [31]: 16 µg/mL (≈ 47.4 µM); MIC90 [27]: 8 µg/mL (≈ 23.7 µM); MIC90 [32]: 2 µg/mL (≈ 5.93 µM); MIC90 [28]: 64 µg/mL (≈ 190 µM); MIC90 [25]: 2 µg/mL (≈ 5.93 µM); MIC90 [29]: 1 µg/mL (≈ 2.96 µM); MIC90 [33]: 2 µg/mL (≈ 5.93 µM); MIC90 [26]: 2 µg/mL (≈ 5.93 µM) |
| C=Cc1ccc(S(=O)(=O)OC2=C(C(=O)OCC)C(c3ccccc3)N(C(=O)CCl)C(c3ccccc3)C2)cc1 (stereo unspecified) | 128 µg/mL (≈ 226 µM) | inactive | inactive | inactive | – | inactive | – | inactive | inactive | inactive | – | inactive | inactive | inactive | inactive | – | 128 µg/mL (≈ 226 µM) | – | – | – | MIC90 [31]: 128 µg/mL (≈ 226 µM); Activity [30]: inactive; Activity [12]: inactive |
| CC1C(=O)C(C)C(c2ccccc2Cl)N(C(=O)Cn2cnc3ccccc32)C1c1ccccc1Cl (stereo unspecified) | – | inactive | inactive | inactive | inactive | – | – | inactive | inactive | inactive | inactive | inactive | inactive | inactive | inactive | 64 µg/mL (≈ 126 µM) | – | – | inactive | – | MIC90 [32]: 128 µg/mL (≈ 253 µM); Activity [30]: inactive |
| COc1ccc(C2C(C)C(=O)C(C)C(c3ccc(OC)cc3)N2C(=O)Cn2cnc3ccccc32)cc1 (stereo unspecified) | 128 µg/mL (≈ 257 µM) | – | inactive | inactive | inactive | inactive | 16 µg/mL (≈ 32.2 µM) | inactive | – | inactive | inactive | – | inactive | inactive | inactive | 16 µg/mL (≈ 32.2 µM) | – | 64 µg/mL (≈ 129 µM) | – | 64 µg/mL (≈ 129 µM) | MIC90 [27]: 16 µg/mL (≈ 32.2 µM); Ratio [23]: 50; Ratio [24]: 0.39; MIC90 [26]: 128 µg/mL (≈ 257 µM) |
| CCOC(=O)C1=C(OS(=O)(=O)c2cccs2)CC(c2ccccc2)N(C(=O)CCl)C1c1ccccc1 (stereo unspecified) | – | – | inactive | inactive | – | – | – | – | – | inactive | inactive | inactive | inactive | inactive | inactive | 32 µg/mL (≈ 58.6 µM) | 128 µg/mL (≈ 234 µM) | – | inactive | 32 µg/mL (≈ 58.6 µM) | MIC90 [27]: 32 µg/mL (≈ 58.6 µM); MIC90 [32]: 128 µg/mL (≈ 234 µM); MIC90 [29]: 64 µg/mL (≈ 117 µM); Activity [7]: 32 µg/mL; Ratio [23]: 100; Ratio [24]: 0.78; MIC90 [26]: 64 µg/mL (≈ 117 µM) |
| CO[C@H]1/C=C/O[C@@]2(C)Oc3c(C)c(O)c4c(O)c(c(/C=N/N5CCN(C)CC5)c(O)c4c3C2=O)NC(=O)/C(C)=C\C=C\[C@H](C)[C@H](O)[C@@H](C)[C@@H](O)[C@@H](C)[C@H](OC(C)=O)[C@@H]1C [RIFAMPIN] | – | – | – | – | – | – | – | – | – | – | – | – | – | – | – | – | – | – | – | 32 µg/mL (≈ 38.9 µM) | – |
